Assay results from ChEMBL document CHEMBL3352121, “Modulation of Activity Profiles for Largazole-Based HDAC Inhibitors through Alteration of Prodrug Properties” (ACS Med Chem Lett, 2014).
Active and inactive are the calls of the source. No cut-off for these calls is given here.

Columns and labels:
HCT-116 [1] = test: In vivo inhibition of HDAC in tumor of human HCT116 cells xenografted nu/nu mouse assessed as increase in histone hyperacetylation at 50 mg/kg, po after 4 to 12 hrs by immunoblotting method; format: functional, organism-based; parameters: dose 50 mg/kg
How it was run: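 Mice bearing HCT116 xenografts were dosed intraperitoneally at 10 or 50 mg/kg, or orally at 50 mg/kg. Tumors were excised at 4, 12 and 24 h. Histone hyperacetylation in the tumors was assessed by immunoblot, n = 2.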

[2] = Drug metabolism in human HCT116 cells protein lysate solution assessed as largazole thiol formation at 25 ug/mL after 30 mins by HPLC-MS method; format: ADME, cell-based; conditions: hct-116, 0.5 h
HCT-116 [3] = test: In vivo inhibition of HDAC in tumor of human HCT116 cells xenografted nu/nu mouse assessed as increase in histone hyperacetylation at 50 mg/kg, ip after 4 to 24 hrs by immunoblotting method; format: functional, organism-based; parameters: dose 50 mg/kg
How it was run: (§1)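 HCT116 xenograft mice were dosed intraperitoneally at 10 or 50 mg/kg. Tumors were excised after 4, 12 and 24 h, n = 2. Histone hyperacetylation in tumor tissue was assessed by immunoblotting.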

HCT-116 [4] = test: In vivo inhibition of HDAC in tumor of human HCT116 cells xenografted nu/nu mouse assessed as increase in histone hyperacetylation at 50 mg/kg, ip after 4 hrs by immunoblotting method; format: functional, organism-based; parameters: dose 50 mg/kg; how it was run: as §1
Serum = test: Drug metabolism in mouse serum assessed as largazole thiol formation after 0.25 to 1440 mins by HPLC-MS method; format: ADME, cell-free
HCT-116 [5] = test: In vivo inhibition of HDAC in tumor of human HCT116 cells xenografted nu/nu mouse assessed as increase in histone hyperacetylation at 10 mg/kg, ip after 4 to 24 hrs by immunoblotting method; format: functional, organism-based; parameters: dose 10 mg/kg; how it was run: as §1
[6] = target: Histone deacetylase (Homo sapiens) (UniProt Q13547+O15379+Q9UBN7+Q92769+Q9UQL6+Q8WUI4+Q9BY41+Q96DB2+P56524+Q9UKV0+Q969S8); test: Inhibition of HDAC in human HCT116 cells assessed as increase in histone H3 (Lys9/14) hyperacetylation after 8 to 24 hrs by immunoblotting method; format: cell-based; conditions: HCT-116
How it was run: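 HCT116 cells were treated across a dose range. Cellular HDAC inhibition was read as histone H3 (Lys9/14) hyperacetylation by immunoblot at 8 and 24 h post-treatment.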

[7] = Drug metabolism in tumor of human HCT116 cells xenografted nu/nu mouse assessed as time for maximum largazole thiol level at 50 mg/kg, ip by HPLC-MS method; format: ADME, organism-based, Neoplasm, HCT-116; parameters: dose 50 mg/kg, route intraperitoneal; conditions: in vivo
[8] = Drug metabolism in tumor of human HCT116 cells xenografted nu/nu mouse assessed as time for maximum largazole thiol level at 10 mg/kg, ip by HPLC-MS method; format: ADME, organism-based, Neoplasm, HCT-116; parameters: dose 10 mg/kg, route intraperitoneal; conditions: in vivo
[9] = Drug metabolism in tumor of human HCT116 cells xenografted nu/nu mouse assessed largazole thiol formation at 50 mg/kg, po by HPLC-MS method; conditions: in vivo
Histone deacetylase 4 [10] = target: T1, Histone deacetylase 4 (Homo sapiens, UniProt P56524); test: Inhibition of HDAC4 (unknown origin) at 1 uM incubated for 30 mins in presence of BSA and in absence of DTT by fluorescence assay
How it was run: (§2)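 Purified-HDAC assay, single point: percent inhibition read at 1 μM, the highest concentration tested.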

Histone deacetylase 5 [11] = target: T2, Histone deacetylase 5 (Homo sapiens, UniProt Q9UQL6); test: Inhibition of HDAC5 (unknown origin) at 1 uM incubated for 30 mins in presence of BSA and in absence of DTT by fluorescence assay; how it was run: as §2
Histone deacetylase 4 [12] = target: T1, Histone deacetylase 4; test: Inhibition of HDAC4 (unknown origin) incubated for 30 mins in presence of BSA and in absence of DTT by fluorescence assay
Histone deacetylase 9 [13] = target: T3, Histone deacetylase 9 (Homo sapiens, UniProt Q9UKV0); test: Inhibition of HDAC9 (unknown origin) at 1 uM incubated for 30 mins in presence of BSA and in absence of DTT by fluorescence assay; how it was run: as §2
Histone deacetylase 7 = target: T4, Histone deacetylase 7 (Homo sapiens, UniProt Q8WUI4); test: Inhibition of HDAC7 (unknown origin) incubated for 30 mins in presence of BSA and in absence of DTT by fluorescence assay
T4 sequence (Q8WUI4 whole entry): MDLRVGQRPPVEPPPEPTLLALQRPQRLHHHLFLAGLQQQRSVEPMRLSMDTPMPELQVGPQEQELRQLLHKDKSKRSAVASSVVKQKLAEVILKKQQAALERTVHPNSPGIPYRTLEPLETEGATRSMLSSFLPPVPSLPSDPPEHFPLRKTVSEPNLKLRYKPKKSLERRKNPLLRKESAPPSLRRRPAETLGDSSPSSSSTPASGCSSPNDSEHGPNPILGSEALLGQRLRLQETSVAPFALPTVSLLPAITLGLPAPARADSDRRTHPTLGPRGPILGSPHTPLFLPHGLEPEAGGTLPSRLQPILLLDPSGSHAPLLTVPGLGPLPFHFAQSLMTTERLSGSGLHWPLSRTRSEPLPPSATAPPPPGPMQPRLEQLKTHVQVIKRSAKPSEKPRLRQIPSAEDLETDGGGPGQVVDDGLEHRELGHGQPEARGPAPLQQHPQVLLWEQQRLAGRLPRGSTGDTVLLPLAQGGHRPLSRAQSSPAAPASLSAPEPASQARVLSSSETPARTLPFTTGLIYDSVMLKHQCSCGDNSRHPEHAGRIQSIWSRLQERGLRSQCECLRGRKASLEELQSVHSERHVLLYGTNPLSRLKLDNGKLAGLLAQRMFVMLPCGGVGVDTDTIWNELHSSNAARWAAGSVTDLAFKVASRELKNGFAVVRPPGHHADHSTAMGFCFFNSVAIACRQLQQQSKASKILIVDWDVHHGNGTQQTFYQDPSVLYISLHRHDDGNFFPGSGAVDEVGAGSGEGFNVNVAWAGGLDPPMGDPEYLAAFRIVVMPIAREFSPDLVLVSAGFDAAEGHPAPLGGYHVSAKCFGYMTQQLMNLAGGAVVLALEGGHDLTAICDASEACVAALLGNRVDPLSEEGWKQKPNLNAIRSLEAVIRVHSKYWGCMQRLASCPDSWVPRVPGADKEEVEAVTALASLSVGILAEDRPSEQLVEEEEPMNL

[14] = Antiproliferative activity against human HCT116 cells after 48 hrs in absence of DTT by MTT assay; format: functional, cell-based; conditions: HCT-116, 48 h
[15] = target: T5, Histone deacetylase 7 (Homo sapiens) (UniProt Q8WUI4); test: Inhibition of HDAC7 (unknown origin) at 1 uM incubated for 30 mins in presence of BSA and in absence of DTT by fluorescence assay; how it was run: as §2
T5 sequence (whole entry): T4 sequence (Q8WUI4 whole entry)

Histone deacetylase 5 [16] = target: T2, Histone deacetylase 5; test: Inhibition of HDAC5 (unknown origin) incubated for 30 mins in presence of BSA and in absence of DTT by fluorescence assay
Histone deacetylase 9 [17] = target: T3, Histone deacetylase 9; test: Inhibition of HDAC9 (unknown origin) incubated for 30 mins in presence of BSA and in absence of DTT by fluorescence assay

T2 sequence (Q9UQL6 whole entry): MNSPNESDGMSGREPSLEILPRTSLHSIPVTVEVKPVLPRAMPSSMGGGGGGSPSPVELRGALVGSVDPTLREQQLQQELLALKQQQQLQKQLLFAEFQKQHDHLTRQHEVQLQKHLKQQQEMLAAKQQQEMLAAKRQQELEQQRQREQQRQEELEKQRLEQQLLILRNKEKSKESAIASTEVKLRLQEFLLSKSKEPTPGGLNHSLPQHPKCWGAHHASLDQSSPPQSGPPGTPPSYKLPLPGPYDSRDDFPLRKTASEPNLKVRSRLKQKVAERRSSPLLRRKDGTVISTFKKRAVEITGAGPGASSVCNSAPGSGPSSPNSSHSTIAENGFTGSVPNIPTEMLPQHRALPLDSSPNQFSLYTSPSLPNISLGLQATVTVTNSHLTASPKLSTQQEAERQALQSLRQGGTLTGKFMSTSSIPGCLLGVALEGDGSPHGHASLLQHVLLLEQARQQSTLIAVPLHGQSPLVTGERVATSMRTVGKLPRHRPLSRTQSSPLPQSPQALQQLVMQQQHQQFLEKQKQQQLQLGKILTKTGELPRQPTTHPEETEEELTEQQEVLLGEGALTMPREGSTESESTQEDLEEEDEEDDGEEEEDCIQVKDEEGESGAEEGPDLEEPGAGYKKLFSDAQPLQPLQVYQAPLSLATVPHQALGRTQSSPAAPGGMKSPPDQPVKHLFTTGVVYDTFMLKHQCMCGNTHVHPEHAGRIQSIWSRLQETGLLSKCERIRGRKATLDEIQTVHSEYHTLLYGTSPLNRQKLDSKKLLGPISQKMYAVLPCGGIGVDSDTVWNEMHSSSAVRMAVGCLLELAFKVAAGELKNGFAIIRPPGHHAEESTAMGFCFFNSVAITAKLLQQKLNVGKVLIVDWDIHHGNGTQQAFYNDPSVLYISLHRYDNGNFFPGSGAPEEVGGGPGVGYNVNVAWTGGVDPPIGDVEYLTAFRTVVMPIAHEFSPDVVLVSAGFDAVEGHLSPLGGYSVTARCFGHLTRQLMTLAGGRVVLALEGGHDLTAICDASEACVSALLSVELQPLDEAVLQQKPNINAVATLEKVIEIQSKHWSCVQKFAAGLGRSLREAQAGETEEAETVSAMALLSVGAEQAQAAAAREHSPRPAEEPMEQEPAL
T3 sequence (Q9UKV0 whole entry): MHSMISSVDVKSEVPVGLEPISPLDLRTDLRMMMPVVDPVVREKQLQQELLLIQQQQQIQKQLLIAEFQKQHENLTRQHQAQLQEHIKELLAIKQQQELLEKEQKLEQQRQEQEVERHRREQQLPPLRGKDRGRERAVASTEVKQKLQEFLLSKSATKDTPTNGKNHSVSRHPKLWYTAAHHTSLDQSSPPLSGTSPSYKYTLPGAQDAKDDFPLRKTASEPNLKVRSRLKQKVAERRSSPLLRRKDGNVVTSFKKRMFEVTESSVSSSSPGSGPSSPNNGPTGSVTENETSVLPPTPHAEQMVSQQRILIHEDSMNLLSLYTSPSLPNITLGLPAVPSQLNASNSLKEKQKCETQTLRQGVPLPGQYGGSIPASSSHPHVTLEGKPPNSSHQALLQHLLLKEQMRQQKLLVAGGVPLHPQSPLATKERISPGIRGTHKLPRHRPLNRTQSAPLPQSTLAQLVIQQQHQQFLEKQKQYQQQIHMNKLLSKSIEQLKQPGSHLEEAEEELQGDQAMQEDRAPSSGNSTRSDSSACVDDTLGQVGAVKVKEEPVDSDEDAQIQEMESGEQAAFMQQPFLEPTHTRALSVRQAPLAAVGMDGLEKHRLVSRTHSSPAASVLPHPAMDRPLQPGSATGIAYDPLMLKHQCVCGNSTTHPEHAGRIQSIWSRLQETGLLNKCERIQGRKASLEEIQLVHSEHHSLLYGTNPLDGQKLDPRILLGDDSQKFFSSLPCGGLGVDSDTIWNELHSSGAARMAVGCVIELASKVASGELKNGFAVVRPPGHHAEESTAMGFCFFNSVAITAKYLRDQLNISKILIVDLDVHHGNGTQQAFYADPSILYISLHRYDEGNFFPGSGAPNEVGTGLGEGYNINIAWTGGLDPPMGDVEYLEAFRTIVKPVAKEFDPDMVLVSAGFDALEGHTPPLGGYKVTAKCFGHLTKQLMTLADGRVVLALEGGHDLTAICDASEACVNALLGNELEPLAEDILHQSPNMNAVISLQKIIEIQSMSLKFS
T1 sequence (P56524 whole entry): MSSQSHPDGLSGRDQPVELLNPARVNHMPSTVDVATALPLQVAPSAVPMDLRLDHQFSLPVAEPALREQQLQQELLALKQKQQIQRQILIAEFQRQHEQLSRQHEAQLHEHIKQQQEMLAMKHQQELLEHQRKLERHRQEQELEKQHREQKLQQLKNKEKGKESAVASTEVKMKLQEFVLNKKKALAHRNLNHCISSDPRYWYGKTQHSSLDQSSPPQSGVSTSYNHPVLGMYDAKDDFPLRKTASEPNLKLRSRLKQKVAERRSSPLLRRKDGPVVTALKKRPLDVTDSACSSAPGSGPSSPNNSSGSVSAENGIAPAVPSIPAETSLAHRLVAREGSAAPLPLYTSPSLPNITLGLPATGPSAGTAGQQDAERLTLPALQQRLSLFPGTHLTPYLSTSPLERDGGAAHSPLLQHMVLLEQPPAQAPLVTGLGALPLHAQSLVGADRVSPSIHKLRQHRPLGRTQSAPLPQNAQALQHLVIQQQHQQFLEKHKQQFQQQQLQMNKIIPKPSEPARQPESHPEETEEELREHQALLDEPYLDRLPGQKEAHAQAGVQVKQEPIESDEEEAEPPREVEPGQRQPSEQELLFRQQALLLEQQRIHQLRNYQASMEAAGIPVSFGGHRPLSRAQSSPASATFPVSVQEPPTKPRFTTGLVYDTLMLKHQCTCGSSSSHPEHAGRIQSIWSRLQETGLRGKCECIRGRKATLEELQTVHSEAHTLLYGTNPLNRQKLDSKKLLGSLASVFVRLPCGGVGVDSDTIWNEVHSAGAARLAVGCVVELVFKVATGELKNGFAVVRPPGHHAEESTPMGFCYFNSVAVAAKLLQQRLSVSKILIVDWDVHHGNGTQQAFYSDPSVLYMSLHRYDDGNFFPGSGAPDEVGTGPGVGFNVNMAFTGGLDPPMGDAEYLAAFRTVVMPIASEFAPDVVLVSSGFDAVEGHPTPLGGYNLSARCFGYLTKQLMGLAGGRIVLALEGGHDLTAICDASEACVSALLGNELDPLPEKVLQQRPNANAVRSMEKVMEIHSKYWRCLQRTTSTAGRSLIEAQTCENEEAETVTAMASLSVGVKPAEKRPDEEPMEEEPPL

| SMILES | inhibition (HCT-116 [1]) | Drug metabolism [2] | inhibition (HCT-116 [3]) | inhibition (HCT-116 [4]) | Drug metabolism (Serum) | inhibition (HCT-116 [5]) | inhibition [6] | Tmax [7] | Tmax [8] | Drug metabolism [9] | inhibition (Histone deacetylase 4 [10]) | inhibition (Histone deacetylase 5 [11]) | IC50 (Histone deacetylase 4 [12]) | inhibition (Histone deacetylase 9 [13]) | IC50 (Histone deacetylase 7) | IC50 [14] | inhibition [15] | IC50 (Histone deacetylase 5 [16]) | IC50 (Histone deacetylase 9 [17]) |
| --- | --- | --- | --- | --- | --- | --- | --- | --- | --- | --- | --- | --- | --- | --- | --- | --- | --- | --- | --- |
| CCCCCCCC(=O)SCC/C=C/[C@@H]1CC(=O)NCc2nc(cs2)C2=N[C@@](C)(CS2)C(=O)N[C@@H](C(C)C)C(=O)O1 [LARGAZOLE] | Active | metabolite_detected | Active | Active | metabolite_detected | Active | Dose-dependent effect | 4 h | 4 h | metabolite_detected |  |  |  |  |  |  |  |  |  |
| CC(C)[C@H]1NC(=O)[C@]2(C)CSC(=N2)c2csc(n2)CNC(=O)C[C@@H](/C=C/CCS)OC1=O [LARGAZOLE THIOL] |  |  |  |  |  |  |  |  |  |  | < 20% | < 20% | Not Active | < 20% | Not Active | 5.9 nM | < 20% | Not Active | Not Active |
